From ChEMBL document CHEMBL4346656, “Synthesis of urea analogues bearing N-alkyl-N'-(thiophen-2-yl) scaffold and evaluation of their innate immune response to toll-like receptors” (Eur J Med Chem, 2019)
Blank lines part the entries; values can stand above or below the compound they belong to. Activity calls are given as the source filed them. The rule behind the calls is not given here.

Key:
Format in all cases: cell-based
Toll-like receptor 2 [1] = target: T1, Toll-like receptor 2 (Homo sapiens, UniProt O60603); test: Agonist activity at human TLR2 expressed in HEK-Blue cells assessed as activation of SEAP incubated for 24 hrs by quanti-blue SEAP assay
Summary of the method: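 TLR2 agonism in HEK-Blue hTLR2 cells, 4 × 10⁴/well, pre-cultured 24 h in DMEM/10% FBS at 37 °C, then treated 24 h with compound in fresh DMEM (tested up to 200 μM). Supernatant SEAP was read with QUANTI-Blue at 37 °C for 0.5–1 h, A620. EC50 came from at least three independent repeats.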

Toll-like receptor 2 [2] = target: T1, Toll-like receptor 2; test: Agonist activity at human TLR2 expressed in HEK-Blue cells assessed as increase in TLR2 expression at 0.1 uM incubated for 24 hrs by Western blot analysis relative to control
Summary of the method: (§1)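 Western blot: HEK-Blue hTLR2 cells, 1.5 × 10⁶/well, were grown 24 h, then treated in serum-free DMEM with compound (0–50 μM) for 24 h. Cells were lysed in RIPA/PMSF, equal lysate loaded, SDS-PAGE, nitrocellulose. Membranes were blocked with 5% milk, probed overnight at 4 °C with rabbit anti-TLR2 (1:2000), then HRP secondary, with GAPDH as loading control. Three independent experiments.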

Toll-like receptor 2 [3] = target: T1, Toll-like receptor 2; test: Agonist activity at human TLR2 expressed in HEK-Blue cells assessed as increase in TLR2 expression at 10 uM incubated for 24 hrs by Western blot analysis relative to control; summary of the method: as §1
[4] = target: T2, Toll-like receptor 1/2 (Homo sapiens) (UniProt O60603+Q15399); test: Agonist activity at human TLR1/2 expressed in HEK-Blue cells assessed as activation of SEAP at 0.5 uM incubated for 24 hrs by quanti-blue SEAP assay in presence of Anti-hTLR2-IgA
Summary of the method: (§2)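 HEK-Blue hTLR2 cells (endogenous TLR1 and TLR6) were seeded at 4 × 10⁴/well in DMEM with 10% FBS and grown 24 h at 37 °C. The medium was then replaced with DMEM holding 0.5 μM compound plus anti-hTLR1-IgG, anti-hTLR2-IgA or anti-hTLR6 antibody (0–10 μg/mL) for 24 h. Supernatant was mixed 1:1 with QUANTI-Blue for 0.5–1 h at 37 °C and A620 read.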

[5] = target: Toll-like receptor 4 (Homo sapiens) (UniProt O00206); test: Agonist activity at human TLR4 expressed in HEK-Blue cells assessed as activation of SEAP up to 100 uM incubated for 24 hrs by quanti-blue SEAP assay
Summary of the method: (§3)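 HEK-Blue hTLR3 or hTLR4 cells were seeded at 4 × 10⁴/well and pre-grown 24 h, then incubated 24 h with compound at 0–100 μM. […] SEAP in the supernatant was read by QUANTI-Blue at OD620.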

[6] = target: Toll-like receptor 3 (Homo sapiens) (UniProt O15455); test: Agonist activity at human TLR3 expressed in HEK-Blue cells assessed as activation of SEAP up to 100 uM incubated for 24 hrs by quanti-blue SEAP assay; summary of the method: as §3
[7] = Cytotoxicity against human HEK-Blue cells transfected with hTLR2 assessed as cell viability upto 100 uM incubated for 24 hrs by CCK8 assay
Summary of the method: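 HEK-Blue hTLR2 cells, 4 × 10⁴/well, were pre-cultured 24 h in DMEM/10% FBS at 37 °C, then exposed to compound for 24 h at 37 °C. Half the medium was removed, CCK-8 added, and incubation run 1–4 h at 37 °C before reading A450. Mean ± SD of three independent experiments.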

Toll-like receptor 2 [8] = target: T1, Toll-like receptor 2; test: Agonist activity at human TLR2 in PMA differentiated THP-1 cells assessed as TNF-alpha production incubated for 4 hrs by ELISA
Summary of the method: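 THP-1 cells (2.5 × 10⁵/mL) were differentiated with 100 nM PMA in RPMI/10% FBS for 24 h at 37 °C, 5% CO₂. They were washed, rested 24 h in fresh medium, then treated 4 h with compound in serum-free RPMI. Supernatant TNF-α was measured by sandwich ELISA against recombinant standards, duplicate samples. Mean ± SD, three independent experiments.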

[9] = target: Toll-like receptor 4 (Homo sapiens) (UniProt O00206); test: Agonist activity at human TLR4 expressed in HEK-Blue cells assessed as activation of SEAP at 10 ug/ml incubated for 24 hrs by quanti-blue SEAP assay
[10] = target: T2, Toll-like receptor 1/2 (Homo sapiens); test: Agonist activity at human TLR1/2 expressed in HEK-Blue cells assessed as activation of SEAP at 0.5 uM incubated for 24 hrs by quanti-blue SEAP assay in presence of Anti-hTLR1-IgG; summary of the method: as §2
TLR2/TLR6 (Homo sapiens) = TLR2/TLR6 (Homo sapiens) (UniProt O60603+Q9Y2C9); test: Agonist activity at human TLR2/6 expressed in HEK-Blue cells assessed as activation of SEAP at 0.5 uM incubated for 24 hrs by quanti-blue SEAP assay in presence of Anti-hTLR6-IgG; summary of the method: as §2
Toll-like receptor 2 [11] = target: T1, Toll-like receptor 2; test: Agonist activity at human TLR2 expressed in HEK-Blue cells assessed as NF-kappaB activation at 10 uM incubated for 24 hrs in presence of NF-kappaB inhibitor, triptolide by quanti-blue SEAP assay
Summary of the method: (§4)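 HEK-Blue hTLR2 cells (human TLR2 plus NF-κB-driven SEAP reporter in HEK293) were seeded at 4 × 10⁴/well and pre-grown 24 h at 37 °C. They were then exposed 24 h to compound in DMEM, with or without triptolide. SEAP in the supernatant was read with QUANTI-Blue (1:1, 37 °C, 0.5–1 h) at A620. Mean ± SD of three independent experiments.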

Toll-like receptor 2 [12] = target: T1, Toll-like receptor 2; test: Agonist activity at human TLR2 expressed in HEK-Blue cells assessed as NF-kappaB activation at 10 uM incubated for 24 hrs by quanti-blue SEAP assay; summary of the method: as §4

T1 sequence (O60603 whole entry): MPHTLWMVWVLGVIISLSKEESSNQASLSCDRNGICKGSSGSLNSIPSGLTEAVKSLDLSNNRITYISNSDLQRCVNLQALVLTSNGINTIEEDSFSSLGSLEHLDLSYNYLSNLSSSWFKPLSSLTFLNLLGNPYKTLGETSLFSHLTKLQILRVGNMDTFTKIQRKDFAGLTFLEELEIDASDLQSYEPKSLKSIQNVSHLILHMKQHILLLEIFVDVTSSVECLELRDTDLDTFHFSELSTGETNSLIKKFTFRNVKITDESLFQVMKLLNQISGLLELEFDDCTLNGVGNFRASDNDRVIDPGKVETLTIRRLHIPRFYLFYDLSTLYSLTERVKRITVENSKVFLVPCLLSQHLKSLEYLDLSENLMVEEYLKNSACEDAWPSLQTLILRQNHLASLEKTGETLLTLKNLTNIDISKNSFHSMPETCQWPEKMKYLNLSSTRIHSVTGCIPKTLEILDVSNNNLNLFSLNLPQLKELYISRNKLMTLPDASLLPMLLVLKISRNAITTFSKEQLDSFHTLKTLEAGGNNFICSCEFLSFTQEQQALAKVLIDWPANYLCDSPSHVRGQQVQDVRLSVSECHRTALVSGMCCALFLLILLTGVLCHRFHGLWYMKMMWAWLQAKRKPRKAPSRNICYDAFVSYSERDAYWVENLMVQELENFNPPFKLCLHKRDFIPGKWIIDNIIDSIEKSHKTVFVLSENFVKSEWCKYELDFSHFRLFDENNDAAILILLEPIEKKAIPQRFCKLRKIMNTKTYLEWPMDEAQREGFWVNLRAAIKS
Chain of Toll-like receptor 4 (Homo sapiens) (O00206 whole entry): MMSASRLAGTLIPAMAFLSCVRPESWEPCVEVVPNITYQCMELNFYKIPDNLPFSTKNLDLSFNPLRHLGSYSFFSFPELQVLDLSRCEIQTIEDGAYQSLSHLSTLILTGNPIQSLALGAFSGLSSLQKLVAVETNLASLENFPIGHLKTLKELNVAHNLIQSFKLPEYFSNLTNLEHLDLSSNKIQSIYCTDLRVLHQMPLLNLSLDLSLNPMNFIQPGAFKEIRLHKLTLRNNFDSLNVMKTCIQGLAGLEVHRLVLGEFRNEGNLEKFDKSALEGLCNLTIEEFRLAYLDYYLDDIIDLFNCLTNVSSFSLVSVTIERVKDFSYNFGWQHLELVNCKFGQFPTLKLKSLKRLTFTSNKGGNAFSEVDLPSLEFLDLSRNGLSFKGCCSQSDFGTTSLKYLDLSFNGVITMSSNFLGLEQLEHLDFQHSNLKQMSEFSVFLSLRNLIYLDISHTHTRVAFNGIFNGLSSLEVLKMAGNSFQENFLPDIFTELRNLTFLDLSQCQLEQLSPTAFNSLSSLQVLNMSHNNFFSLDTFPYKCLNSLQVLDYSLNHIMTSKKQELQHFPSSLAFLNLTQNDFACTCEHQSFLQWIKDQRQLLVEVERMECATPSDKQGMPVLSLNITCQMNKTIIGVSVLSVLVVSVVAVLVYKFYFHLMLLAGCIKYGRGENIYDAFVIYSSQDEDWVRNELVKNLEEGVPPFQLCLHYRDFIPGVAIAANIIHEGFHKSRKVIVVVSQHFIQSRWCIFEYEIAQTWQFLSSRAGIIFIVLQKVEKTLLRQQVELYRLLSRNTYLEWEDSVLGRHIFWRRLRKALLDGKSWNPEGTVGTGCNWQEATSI
Chain of Toll-like receptor 3 (Homo sapiens) (O15455 whole entry): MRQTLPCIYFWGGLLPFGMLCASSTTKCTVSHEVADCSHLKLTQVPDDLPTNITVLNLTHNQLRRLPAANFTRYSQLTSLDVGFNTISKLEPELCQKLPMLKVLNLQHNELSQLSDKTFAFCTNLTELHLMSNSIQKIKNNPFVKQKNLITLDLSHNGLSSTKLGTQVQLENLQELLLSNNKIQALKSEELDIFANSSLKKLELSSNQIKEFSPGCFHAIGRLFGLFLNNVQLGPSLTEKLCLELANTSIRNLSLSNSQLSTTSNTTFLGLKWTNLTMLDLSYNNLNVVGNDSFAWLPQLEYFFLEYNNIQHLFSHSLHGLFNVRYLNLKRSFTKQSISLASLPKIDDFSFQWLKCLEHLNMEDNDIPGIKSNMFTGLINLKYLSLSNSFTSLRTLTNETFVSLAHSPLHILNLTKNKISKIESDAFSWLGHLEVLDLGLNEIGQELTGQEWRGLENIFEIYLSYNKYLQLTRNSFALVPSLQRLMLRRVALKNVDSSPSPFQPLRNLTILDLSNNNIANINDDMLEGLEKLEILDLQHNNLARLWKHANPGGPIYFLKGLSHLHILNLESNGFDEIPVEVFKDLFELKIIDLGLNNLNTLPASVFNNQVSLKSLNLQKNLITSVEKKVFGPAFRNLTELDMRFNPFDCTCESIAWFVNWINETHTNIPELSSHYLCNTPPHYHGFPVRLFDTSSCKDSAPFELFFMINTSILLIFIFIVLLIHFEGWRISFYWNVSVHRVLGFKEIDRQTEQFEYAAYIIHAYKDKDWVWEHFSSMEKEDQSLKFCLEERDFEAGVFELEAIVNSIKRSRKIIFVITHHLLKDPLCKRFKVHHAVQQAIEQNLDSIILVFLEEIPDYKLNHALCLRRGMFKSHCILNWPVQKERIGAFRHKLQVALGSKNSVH

SMILES: CCOC(=O)c1c(NC(=S)N2CCN(c3ccccc3)CC2)sc2c1CCC2
EC50 (Toll-like receptor 2 [1]): Not Active

SMILES: CCCOC(=O)c1c(NC(=O)N2CCN(C)CC2)sc2c1CCC2
EC50 (Toll-like receptor 2 [1]; read-out: EC50): 14.2 µM

SMILES: COC(=O)c1c(NC(=O)N2CCN(C)CC2)sc2c1CCCCC2
EC50 (Toll-like receptor 2 [1]; read-out: EC50): 1.33 µM

SMILES: CCOC(=O)c1c(NC(=O)N2CCN(C(C)=O)CC2)sc2c1CCC2
EC50 (Toll-like receptor 2 [1]): Not Active

SMILES: CCOC(=O)c1c(NC(=O)N2CCOCC2)sc2c1CCC2
EC50 (Toll-like receptor 2 [1]): Not Active

SMILES: CCOC(=O)c1c(NC(=O)N2CCCCC2)sc2c1CCC2
EC50 (Toll-like receptor 2 [1]): Not Active

SMILES: CCOC(=O)c1c(NC(=S)N2CCN(C(C)=O)CC2)sc2c1CCC2
EC50 (Toll-like receptor 2 [1]): Not Active

SMILES: COC(=O)c1c(NC(=O)N2CCN(C)CC2)sc2c1CCC(C)C2 (stereo unspecified)
EC50 (Toll-like receptor 2 [1]; read-out: EC50): 11.8 µM

SMILES: CCOC(=O)c1c(NC(=O)N2CCN(CC)CC2)sc2c1CCC2
EC50 (Toll-like receptor 2 [1]; read-out: EC50): 8.55 µM

SMILES: CCOC(=O)c1c(NC(=O)N2CCN(C)CC2)sc2c1CCCC2
EC50 (Toll-like receptor 2 [1]; read-out: EC50): 0.35 µM

SMILES: CN1CCN(C(=O)Nc2sc3c(c2C(=O)O)CCC3)CC1
EC50 (Toll-like receptor 2 [1]): Not Active

SMILES: CCOC(=O)c1c(NC(=O)N2CCN(CCO)CC2)sc2c1CCC2
EC50 (Toll-like receptor 2 [1]): Not Active

SMILES: CC(C)OC(=O)c1c(NC(=O)N2CCN(c3ccccc3)CC2)sc2c1CCC2
EC50 (Toll-like receptor 2 [1]): Not Active

SMILES: CCCOC(=O)c1c(NC(=O)N2CCN(C)CC2)sc2c1CCCC2
EC50 (Toll-like receptor 2 [1]; read-out: EC50): 6.63 µM

SMILES: CCCCCC1CCc2c(sc(NC(=O)N3CCN(C)CC3)c2C(=O)OC)C1 (stereo unspecified)
EC50 (Toll-like receptor 2 [1]): Not Active

The next lines start with results.

EC50 (Toll-like receptor 2 [1]): Not Active
SMILES: CC(=O)N1CCN(C(=S)Nc2sc3c(c2C(=O)OC(C)C)CCC3)CC1

EC50 (Toll-like receptor 2 [1]; read-out: EC50): 4.59 µM
SMILES: CC(C)OC(=O)c1c(NC(=O)N2CCN(C)CC2)sc2c1CCC2

EC50 (Toll-like receptor 2 [1]; read-out: EC50): 3.46 µM
SMILES: CCOC(=O)c1c(NC(=S)N2CCN(C)CC2)sc2c1CCC2

EC50 (Toll-like receptor 2 [1]): Not Active
SMILES: CCN1CCN(C(=O)Nc2sc3c(c2C(=O)OC(C)C)CCC3)CC1

EC50 (Toll-like receptor 2 [1]; read-out: EC50): 6.43 µM
SMILES: CCOC(=O)c1c(NC(=S)N2CCN(C)CC2)sc2c1CCCC2

EC50 (Toll-like receptor 2 [1]; read-out: EC50): 16.4 µM
SMILES: CC(C)OC(=O)c1c(NC(=S)N2CCN(C)CC2)sc2c1CCC2

fold change (FC) (Toll-like receptor 2 [2]): > 5
fold change (FC) (Toll-like receptor 2 [3]): 8
Activity [4]: inactive
Activity [5]: inactive
Activity [6]: inactive
Activity (Toll-like receptor 2 [8]): Dose-dependent effect
EC50 (Toll-like receptor 2 [1]; read-out: EC50): 0.16 µM
Activity [9]: inactive
Activity [10]: inactive
Activity (TLR2/TLR6 (Homo sapiens)): Active
Activity (Toll-like receptor 2 [11]): inactive
Activity (Toll-like receptor 2 [12]): Active
SMILES: COC(=O)c1c(NC(=O)N2CCN(C)CC2)sc2c1CCCC2
Activity [7]: Non-Toxic

EC50 (Toll-like receptor 2 [1]; read-out: EC50): 0.56 µM
SMILES: CCOC(=O)c1c(NC(=O)N2CCN(C)CC2)sc2c1CCC2

EC50 (Toll-like receptor 2 [1]): Not Active
SMILES: CC(C)OC(=O)c1c(NC(=S)N2CCNCC2)sc2c1CCC2

EC50 (Toll-like receptor 2 [1]): Not Active
SMILES: CC(C)OC(=O)c1c(NC(=S)N2CCN(c3ccccc3)CC2)sc2c1CCC2

EC50 (Toll-like receptor 2 [1]; read-out: EC50): 0.45 µM
SMILES: COC(=O)c1c(NC(=O)N2CCN(C)CC2)sc2c1CCC2

EC50 (Toll-like receptor 2 [1]): Not Active
SMILES: CC(C)OC(=O)c1c(NC(=S)N2CCN(C)CC2)sc2c1CCCCC2

EC50 (Toll-like receptor 2 [1]; read-out: EC50): 45.2 µM
SMILES: CC(C)OC(=O)c1c(NC(=S)N2CCN(C)CC2)sc2c1CCCC2

EC50 (Toll-like receptor 2 [1]): Not Active
SMILES: CCCOC(=O)c1c(NC(=S)N2CCN(C)CC2)sc2c1CCCC2
